Measurements from ChEMBL document CHEMBL1141689, “Synthesis and biological evaluation of 2-amino-3-(3',4',5'-trimethoxybenzoyl)-6-substituted-4,5,6,7-tetrahydrothieno[2,3-c]pyridine derivatives as antimitotic agents and inhibitors of tubulin polymerization” (Bioorg Med Chem Lett, 2008).

Assays:
L1210 = experiment: Antiproliferative activity against mouse L1210 cells; assay type: functional, cell-based
FM3A = experiment: Antiproliferative activity against mouse FM3A cells; assay type: functional, cell-based
[1] = Antiproliferative activity against human Molt4/C8 cells; assay type: functional, cell-based; conditions: MOLT-4
CCRF-CEM = experiment: Antiproliferative activity against human CEM cells; assay type: cell-based
K562 [2] = experiment: Cell cycle arrest in human K562 cells assessed as accumulation at G2/M phase at 70 nM after 24 hrs using propidium iodide staining by flow cytometry; assay type: functional
K562 [3] = experiment: Cell cycle arrest in human K562 cells assessed as accumulation at S phase at 70 nM after 24 hrs using propidium iodide staining by flow cytometry; assay type: functional
K562 [4] = experiment: Cell cycle arrest in human K562 cells assessed as accumulation at G0/G1 phase at 70 nM after 24 hrs using propidium iodide staining by flow cytometry; assay type: functional
Bos taurus [5] = organism: Bos taurus; experiment: Displacement of [3H]colchicine from bovine brain tubulin at 5 uM
Bos taurus [6] = organism: Bos taurus; experiment: Displacement of [3H]colchicine from bovine brain tubulin at 1 uM
K562 [7] = experiment: Cell cycle arrest in human K562 cells assessed as accumulation at sub G0/G1 phase at 70 nM after 24 hrs using propidium iodide staining by flow cytometry; assay type: functional
[8] = Inhibition of tubulin polymerization
K562 [9] = experiment: Cell cycle arrest in human K562 cells assessed as accumulation at S phase at 80 nM after 24 hrs using propidium iodide staining by flow cytometry; assay type: functional
Summary of the method: (§1)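 K562 leukaemia cells were cultured 24 h with compound or without compound as a control, then washed once in ice-cold PBS. They were resuspended at 1 × 10^6/mL in hypotonic propidium iodide (50 μg/mL) in 0.1% sodium citrate with 0.03% (v/v) Nonidet P-40 and incubated 30 min. DNA content was read by flow cytometry as single-parameter histograms, and cell-cycle phase distribution was modelled from them.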

K562 [10] = experiment: Cell cycle arrest in human K562 cells assessed as accumulation at sub G0/G1 phase at 80 nM after 24 hrs using propidium iodide staining by flow cytometry; assay type: functional; summary of the method: as §1
K562 [11] = experiment: Cell cycle arrest in human K562 cells assessed as accumulation at G2/M phase at 80 nM after 24 hrs using propidium iodide staining by flow cytometry; assay type: functional; summary of the method: as §1
K562 [12] = experiment: Cell cycle arrest in human K562 cells assessed as accumulation at G0/G1 phase at 80 nM after 24 hrs using propidium iodide staining by flow cytometry; assay type: functional; summary of the method: as §1
K562 [13] = experiment: Cell cycle arrest in human K562 cells assessed as accumulation at S phase at 500 nM after 24 hrs using propidium iodide staining by flow cytometry; assay type: functional; summary of the method: as §1
K562 [14] = experiment: Cell cycle arrest in human K562 cells assessed as accumulation at G2/M phase at 500 nM after 24 hrs using propidium iodide staining by flow cytometry; assay type: functional; summary of the method: as §1
K562 [15] = experiment: Cell cycle arrest in human K562 cells assessed as accumulation at sub G0/G1 phase at 500 nM after 24 hrs using propidium iodide staining by flow cytometry; assay type: functional; summary of the method: as §1
K562 [16] = experiment: Cell cycle arrest in human K562 cells assessed as accumulation at G0/G1 phase at 500 nM after 24 hrs using propidium iodide staining by flow cytometry; assay type: functional; summary of the method: as §1

| SMILES | IC50 (L1210) [µM] | IC50 (CCRF-CEM) [µM] | IC50 (FM3A) [µM] | IC50 [1] [µM] | also measured |
| --- | --- | --- | --- | --- | --- |
| CNC(=S)N1CCc2c(sc(N)c2C(=O)c2cc(OC)c(OC)c(OC)c2)C1 | 4.9 | 1.8 | 2.8 | 1.6 | – |
| COc1cc(C(=O)c2c(N)sc3c2CCN(C)C3)cc(OC)c1OC | > 10 | > 10 | > 10 | > 10 | – |
| COC(=O)N1CCc2c(sc(N)c2C(=O)c2cc(OC)c(OC)c(OC)c2)C1 | 0.025 | 0.09 | 0.046 | 0.045 | Activity (K562 [2]): 33%; Activity (K562 [3]): 33%; Activity (K562 [4]): 34%; Activity (Bos taurus [5]): 84%; Activity (Bos taurus [6]): 71%; Activity (K562 [7]): 11%; IC50 [8]: 0.6 µM |
| COc1cc(C(=O)c2c(N)sc3ccccc23)cc(OC)c1OC | 0.09 | 0.074 | 0.1 | 0.073 | Activity (Bos taurus [5]): 71%; Activity (Bos taurus [6]): 25%; IC50 [8]: 1.9 µM |
| CCOC(=O)N1CCc2c(sc(N)c2C(=O)c2cc(OC)c(OC)c(OC)c2)C1 | 0.095 | 0.44 | 0.057 | 0.29 | Activity (K562 [9]): 30%; Activity (K562 [10]): 10%; Activity (K562 [11]): 40%; Activity (Bos taurus [5]): 82%; Activity (Bos taurus [6]): 67%; Activity (K562 [12]): 30%; IC50 [8]: 0.6 µM |
| COc1cc(C(=O)c2c(N)sc3c2CCN(C(=O)NC2CCCCC2)C3)cc(OC)c1OC | > 10 | > 10 | > 10 | > 10 | – |
| COc1ccc(/C=C\c2cc(OC)c(OC)c(OC)c2)cc1O [COMBRETASTATIN A4] | – | – | – | 0.0016 | Activity (Bos taurus [5]): 99%; Activity (Bos taurus [6]): 90% |
| COc1cc(C(=O)c2c(N)sc3c2CCN(C(=O)OC(C)(C)C)C3)cc(OC)c1OC | > 10 | > 10 | > 10 | > 10 | – |
| COc1cc(C(=O)c2c(N)sc3c2CCN(C(=O)Nc2ccccc2)C3)cc(OC)c1OC | > 10 | > 10 | > 10 | > 10 | – |
| CCCN1CCc2c(sc(N)c2C(=O)c2cc(OC)c(OC)c(OC)c2)C1 | > 10 | > 10 | > 10 | > 10 | – |
| COc1cc(C(=O)c2c(N)sc3cnccc23)cc(OC)c1OC | 0.37 | 1 | 0.4 | 0.34 | Activity (K562 [13]): 27%; Activity (K562 [14]): 54%; Activity (K562 [15]): 14%; Activity (K562 [16]): 19%; Activity (Bos taurus [5]): 27% |

More lines, main results first:

| IC50 (L1210) [µM] | IC50 (CCRF-CEM) [µM] | SMILES | IC50 (FM3A) [µM] | IC50 [1] [µM] | also measured |
| --- | --- | --- | --- | --- | --- |
| 2.1 | 1.7 | CCN1CCc2c(sc(N)c2C(=O)c2cc(OC)c(OC)c(OC)c2)C1 | 1.9 | 1.8 | – |
| > 10 | > 10 | COc1cc(C(=O)c2c(N)sc3c2CCN(C(=O)NCc2ccccc2)C3)cc(OC)c1OC | > 10 | > 10 | – |
| 1.1 | 1.2 | CCCOC(=O)N1CCc2c(sc(N)c2C(=O)c2cc(OC)c(OC)c(OC)c2)C1 | 1.4 | 0.47 | – |
| 6.8 | 6.7 | CCNC(=S)N1CCc2c(sc(N)c2C(=O)c2cc(OC)c(OC)c(OC)c2)C1 | 6.9 | 4.8 | – |
| > 10 | 8.3 | COc1cc(C(=O)c2c(N)sc3c2CCN(C(=O)OCc2ccccc2)C3)cc(OC)c1OC | > 10 | 7.5 | – |
| > 10 | > 10 | CCCCNC(=O)N1CCc2c(sc(N)c2C(=O)c2cc(OC)c(OC)c(OC)c2)C1 | > 10 | > 10 | – |
| > 10 | > 10 | COc1cc(C(=O)c2c(N)sc3c2CCN(Cc2ccccc2)C3)cc(OC)c1OC | > 10 | > 10 | – |
| > 10 | > 10 | COc1cc(C(=O)c2c(N)sc3c2CCN(C(=S)NC(C)C)C3)cc(OC)c1OC | > 10 | > 10 | – |
| > 10 | > 10 | COc1cc(C(=O)c2c(N)sc3c2CCN(C(=S)NC(C)(C)C)C3)cc(OC)c1OC | > 10 | > 10 | – |
| > 10 | > 10 | COc1cc(C(=O)c2c(N)sc3c2CCN(C(=O)OCC(C)C)C3)cc(OC)c1OC | > 10 | > 10 | – |
| 1.1 | – | COc1cc(C(=O)c2c(N)sc3c2CCN(C(=S)NC2CCCCC2)C3)cc(OC)c1OC | 1.4 | 0.75 | – |
| 3.9 | 1.4 | COc1cc(C(=O)c2c(N)sc3c2CCN(C(C)=O)C3)cc(OC)c1OC | 1.2 | 1.1 | – |
| > 10 | > 10 | COc1cc(C(=O)c2c(N)sc3c2CCN(C(=O)Oc2ccccc2)C3)cc(OC)c1OC | > 10 | > 10 | – |
| > 10 | > 10 | COc1cc(C(=O)c2c(N)sc3c2CCN(C(=O)NC(C)C)C3)cc(OC)c1OC | > 10 | > 10 | – |
| > 10 | > 10 | COc1cc(C(=O)c2c(N)sc3c2CCN(C(=O)NCc2ccc(F)cc2)C3)cc(OC)c1OC | > 10 | > 10 | – |
